# Assay results taken from PMC7655718 (The Journal of antibiotics, 2020).
# Like-named read-outs stand apart in the source and are kept apart here.
# Experiments:
# [1] = test system: S. aureus ATCC 33591 (Sa91); assay: MIC, microdilution with resazurin; type: cell-based; details: Staphylococcus aureus, ATCC33591, read-out: MIC Sa91
# Procedure, shortened: (§1)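 Compounds dissolved in DMSO at 2 mg/mL. Overnight blood-agar colonies were suspended in PBS to 0.5 McFarland, then diluted in Mueller Hinton broth to about 1x10^6 cfu/mL with resazurin (1:1000 of 0.1% w/v stock). Twofold DMSO dilutions were added 1:40, giving 50 to 0.4 μg/mL at 2.5% DMSO. Incubation was 35 °C for 16-20 h. Blue/non-turbid wells counted as inhibited, pink/turbid as grown.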
# [2] = test system: S. aureus BAA-2312 (Sa12); assay: MIC, microdilution with resazurin; type: cell-based; details: Staphylococcus aureus, BAA2312, read-out: MIC Sa12
# Procedure, shortened: as §1
# [3] = test system: S. aureus ATCC 33592 (Sa92); assay: MIC, microdilution with resazurin; type: cell-based; details: Staphylococcus aureus, ATCC33592, read-out: MIC Sa92
# Procedure, shortened: as §1
# [4] = test system: A. baumannii ATCC 19606 (type strain, Ab06); assay: MIC and MBC; type: cell-based, Acinetobacter baumannii; details: Acinetobacter baumannii
# Procedure, shortened: as §1
# [5] = test system: S. aureus ATCC 25923 (Sa23); assay: MIC, microdilution with resazurin; type: cell-based; details: Staphylococcus aureus, ATCC25923, read-out: MIC Sa23
# Procedure, shortened: as §1
# [6] = test system: S. aureus ATCC 700699 (Sa99); assay: MIC, microdilution with resazurin; type: cell-based; details: Staphylococcus aureus, ATCC700699, read-out: MIC Sa99
# Procedure, shortened: as §1
# [7] = test system: S. aureus ATCC 25923 biofilm formation; assay: Biofilm inhibition assay; type: cell-based, Staphylococcus aureus
# Procedure, shortened: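 Blood-agar culture was suspended in PBS (0.5 McFarland), then diluted 1:100 in yeast extract casamino acid broth (about 1x10^6 cfu/mL). Compound at 2xMIC, MIC and 0.5xMIC was added before biofilm formation, in triplicate, with broth-only and bacteria+DMSO controls. Incubation was 35 °C for 24 h. Wells were PBS-washed, dried, stained with 0.1% crystal violet, solubilised in 33% acetic acid and read at 620 nm. % inhibition = [1−(ODcompound−ODbroth)/(ODdmso−ODbroth)]×100, from mean and SD.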
# [8] = test system: tested Gram-positive bacterial strains; assay: MIC, text summary over tested Gram-positive strains; type: cell-based; details: read-out: MIC value as low as
# [9] = test system: S. epidermidis 700296 (Se); assay: MIC, microdilution with resazurin; type: cell-based; details: Staphylococcus epidermidis, read-out: MIC Se
# Procedure, shortened: as §1
# [10] = test system: B. subtilis ATCC 6623 (Bs); assay: MIC, microdilution with resazurin; type: cell-based, Bacillus subtilis; details: for MIC: Bacillus subtilis, ATCC6623, read-out: MIC Bs
# [11] = test system: A. baumannii ATCC 747 (Ab47); assay: MIC, microdilution with resazurin; type: cell-based, Acinetobacter baumannii; details: Acinetobacter baumannii, ATCC747, read-out: MIC Ab47
# Procedure, shortened: as §1
# [12] = test system: S. aureus ATCC 25923 preformed biofilm; assay: Biofilm destruction assay; type: cell-based, Staphylococcus aureus; details: 2xMIC, MIC and 0.5xMIC tested, 24 hours
# Procedure, shortened: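 Biofilm was first grown in 96-well plates for 24 h at 35 °C and washed with PBS to remove unadhered cells. Fresh yeast extract casamino acid broth was added with compound at 2xMIC, MIC or 0.5xMIC, or DMSO, in triplicate, plus broth-only wells. Incubation was 35 °C for 24 h. Crystal violet was stained, solubilised and read at 620 nm. % destruction = [1−(ODcompound−ODbroth)/(ODdmso−ODbroth)]×100, from triplicate means.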
# [13] = test system: human embryonic kidney cell line (HEK293); assay: Toxicity against HEK293 cell line; type: cell-based
# [14] = test system: tested A. baumannii strains; assay: MIC, text summary over A. baumannii strains; type: cell-based, Acinetobacter baumannii; details: Acinetobacter baumannii, read-out: MIC value as low as
# Procedure, shortened: as §1
# A. baumannii ATCC 19606 = assay: Time kill assay; type: cell-based, Acinetobacter baumannii; details: 4xMIC
# Procedure, shortened: (§2)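 Growth curves by optical density set the log phase. Log-phase bacteria (about 2 h shaking in Mueller Hinton broth II) were diluted in warm broth to about 3x10^6 cfu/mL. They were exposed to compound at 4xMIC (other multiples where indicated), in triplicate, at 35 °C. Colistin (A. baumannii) or vancomycin (S. aureus) and DMSO were included. Samples at 0, 2, 4, 6, 8, 10, 12 and 24 h were counted by drop plate on blood agar (18-24 h, 35 °C). Log cfu/mL was plotted against time.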
# [15] = test system: S. aureus ATCC 33599 (MRSA); assay: MIC and MBC; type: cell-based, Staphylococcus aureus; details: Staphylococcus aureus, ATCC33599|MRSA
# Procedure, shortened: as §1
# [16] = test system: S. aureus ATCC 33599 (MRSA); assay: Time kill assay; type: cell-based, Staphylococcus aureus; details: 4xMIC
# Procedure, shortened: as §2
# [17] = 2xMIC, MIC and 0.5xMIC concentrations, 24 hours
Structure (SMILES),MIC [1] [µg/mL],MIC [2] [µg/mL],MIC [3] [µg/mL],"MIC ([4]; ATCC19606, read-out: MIC Ab06) [µg/mL]",MIC [5] [µg/mL],MIC [6] [µg/mL],MIC [8] [µg/mL],MIC [9] [µg/mL],MIC [10] [µg/mL],MIC [11] [µg/mL],destruction of preformed biofilm [12],toxicity for HEK293 [13],MBC [15] [µg/mL],MIC [15] [µg/mL],further results
O=C(O)c1ccc(-n2cc(/C=N/N(c3ccccc3)c3ccccc3)c(-c3ccc4ccccc4c3)n2)cc1 [Compound 8],3.12,3.12,1.56,> 50,1.56,1.56,≥ 1.56,1.56,12.5,> 50,–,–,–,–,"inhibition of biofilm formation [7, 17]: very effective"
O=C(O)c1ccc(-n2cc(/C=N/N(Cc3ccccc3)Cc3ccccc3)c(-c3ccc4ccccc4c3)n2)cc1 [Compound 10],1.56,3.12,1.56,> 50,3.12,1.56,≥ 1.56,3.12,> 50,> 50,excellent ability to eliminate the preformed biofilms,did not show any significant toxicity,–,–,"IC50 ([13]; Homo sapiens, HEK293, read-out: IC50 for HEK293 cell line): ~50 µg/mL; inhibition of biofilm formation [7, 17]: very effective; MIC Bs ([10]; B. subtilis ATCC 6623): no activity"
O=C(O)c1ccc(-n2cc(/C=N/Nc3ccccc3F)c(-c3ccc4ccccc4c3)n2)cc1 [Compound 14],12.5,12.5,1.56,25,12.5,3.12,≥ 1.56,12.5,6.25,25,–,–,–,–,MIC [14]: ≥ 6.25 µg/mL
O=C(O)c1ccc(-n2cc(/C=N/Nc3cccc(F)c3)c(-c3ccc4ccccc4c3)n2)cc1 [Compound 15],12.5,12.5,3.12,6.25,6.25,1.56,≥ 1.56,6.25,12.5,12.5,–,–,–,–,MBC ([4]; ATCC19606): 12.5 µg/mL; MIC ([4]; ATCC19606): 6.25 µg/mL; MIC [14]: ≥ 6.25 µg/mL
O=C(O)c1ccc(-n2cc(/C=N/Nc3ccc(Cl)cc3)c(-c3ccc4ccccc4c3)n2)cc1 [Compound 16],12.5,6.25,3.12,3.12,6.25,1.56,–,6.25,12.5,6.25,–,–,–,–,MBC ([4]; ATCC19606): 50 µg/mL; MIC ([4]; ATCC19606): 3.12 µg/mL; time kill effect (A. baumannii ATCC 19606; 24 hours at 35 °C): bacteriostatic effect; increase in log10 cfu/mL of the bacterial population (A. baumannii ATCC 19606; through 24 hours): ≤ 2 fold
O=C(O)c1ccc(-n2cc(/C=N/Nc3c(F)c(F)cc(F)c3F)c(-c3ccc4ccccc4c3)n2)cc1 [Compound 23],> 50,> 50,1.56,> 50,3.12,1.56,≥ 0.78,> 50,3.12,> 50,–,selective toxicity for bacterial cells,12.5,1.56,–
O=C(O)c1ccc(-n2cc(/C=N/Nc3c(F)c(F)c(F)c(F)c3F)c(-c3ccc4ccccc4c3)n2)cc1 [Compound 24],> 50,> 50,0.78,> 50,3.12,0.78,≥ 0.78,> 50,1.56,> 50,–,selective toxicity for bacterial cells,–,–,–
O=C(O)c1ccc(-n2cc(/C=N/Nc3ccc(C(F)(F)F)cc3)c(-c3ccc4ccccc4c3)n2)cc1 [Compound 25],25,12.5,0.78,> 50,0.78,0.78,≥ 0.78,25,1.56,> 50,excellent ability to eliminate the preformed biofilms,–,25,0.78,inhibition of biofilm formation ([7]; 2xMIC): potent biofilm inhibition activity
"CN[C@H](CC(C)C)C(=O)N[C@H]1C(=O)N[C@@H](CC(N)=O)C(=O)N[C@H]2C(=O)N[C@H]3C(=O)N[C@H](C(=O)N[C@H](C(=O)O)c4cc(O)cc(O)c4-c4cc3ccc4O)[C@H](O)c3ccc(c(Cl)c3)Oc3cc2cc(c3O[C@@H]2O[C@H](CO)[C@@H](O)[C@H](O)[C@H]2O[C@H]2C[C@](C)(N)[C@H](O)[C@H](C)O2)Oc2ccc(cc2Cl)[C@H]1O [VC, vancomycin, reference compound]",3.12,0.78,0.39,> 50,1.56,3.12,–,3.12,0.195,> 50,almost failed to show any activity,–,6.25,3.12,inhibition of biofilm formation ([7]; 0.5xMIC): weak inhibition; inhibition of biofilm formation ([7]; 2xMIC and MIC concentration): potent inhibition; time until bacteria were eliminated [16]: ≤ 8 h; time kill effect ([16]; 24 hours at 35 °C): mildly bactericidal
